Assay results: ChEMBL document CHEMBL4334542, “Antimalarial N 1,N 3-Dialkyldioxonaphthoimidazoliums: Synthesis, Biological Activity, and Structure-activity Relationships” (ACS Med Chem Lett, 2020)
pEC50, pIC50: −log10 of the molar value. Active and inactive are the calls of the source. The calls are words filed in the database; no cut-off is given here.

What was measured:
[1] = Cmax in C57BL/6 mouse at 20 mg/kg, po measured upto 24 hrs by LCMS analysis; type: ADME, organism-based; design: dose 20 mg/kg, route oral; conditions: in vivo
[2] = Solubility of compound at pH 7.4 measured after 24 hrs; type: physicochemical; conditions: buffer
Procedure, shortened: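 Water solubility measured at pH 7.4.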

[3] = system: Plasmodium falciparum; assay: Antimalarial activity against Plasmodium falciparum NF54 incubated for 48 hrs by [3H]-hypoxanthine incorporation assay; type: functional, organism-based
[4] = system: Plasmodium falciparum; assay: Antimalarial activity against asexual stage of Plasmodium falciparum 3D7 infected in erythrocytes assessed as reduction in parasite growth incubated for 48 hrs under hypoxic condition by Hoechst 33342 staining based flow cytometry; type: functional, organism-based; conditions: 3D7, 48 h
Procedure, shortened: (§1)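 Asexual Dd2 and 3D7 parasites in erythrocytes; DNA content of infected cells measured by Hoechst 33342 staining and FACS. IC50 is the concentration giving 50% of the net fluorescence of untreated control cultures; mean ± SD of n = 3 separate determinations.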

[5] = system: Plasmodium falciparum; assay: Antimalarial activity against asexual stage of Plasmodium falciparum NF54 assessed as reduction in parasite growth incubated for 96 hrs by SYBR Green I dye-based fluorescence assay; type: functional, organism-based; conditions: NF54, 96 h
Procedure, shortened: (§2)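 Asexual NF54, K1 and W2 parasites; proliferation read as SYBR Green I fluorescence. IC50 is the concentration giving 50% of the net SYBR Green I fluorescence of untreated control cultures; mean ± SEM of n = 3 independent biological replicates.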

[6] = system: Plasmodium falciparum; assay: Antimalarial activity against asexual stage of Plasmodium falciparum Dd2 infected in erythrocytes assessed as reduction in parasite growth incubated for 48 hrs under hypoxic condition by Hoechst 33342 staining based flow cytometry; type: functional, organism-based; conditions: Dd2, 48 h; procedure, shortened: as §1
[7] = Effective permeability of compound at pH 7.4 measured after 16 hrs PAMPA; type: ADME; conditions: pH 7.4, 16 h
[8] = Oral bioavailability in C57BL/6 mouse at 20 mg/kg measured upto 24 hrs by LCMS analysis; type: ADME, organism-based; conditions: in vivo
[9] = Time at which plasma concentration stays above in vitro IC50 for asexual stage of Plasmodium falciparum 3D7 infected in erythrocytes in C57BL/6 mouse at 20 mg/kg, po; type: ADME, organism-based; conditions: in vivo
[10] = AUC (0 to last) at steady state in C57BL/6 mouse at 2 mg/kg, iv measured upto […] by LCMS analysis; type: ADME, organism-based; design: dose 2 mg/kg, time 0 - last, route intravenous; conditions: in vivo
[11] = Toxicity in C57BL/6 mouse assessed as distress effect at 2 mg/kg, iv observed upto 24 hrs; type: organism-based; conditions: in vivo
Procedure, shortened: (§3)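 Male C57BL6 mice given one dose, 2 mg/kg iv or 20 mg/kg oral (n=3 per route), checked for signs of distress 24 h after dosing.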

[12] = Toxicity in C57BL/6 mouse assessed as distress effect at 20 mg/kg, po observed upto 24 hrs; type: organism-based; conditions: in vivo; procedure, shortened: as §3
[13] = system: CHO-K1; assay: Cytotoxicity against CHOK1 cells assessed as reduction in cell viability incubated for 48 hrs by CellTiter 96 aqueous one solution assay; type: cell-based; conditions: Cricetulus griseus, CHO-K1, 48 h
Procedure, shortened: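 Cell growth measured by a tetrazolium dye assay. IC50 is the concentration reducing growth by 50% relative to untreated cultures; mean ± SD of n = 3 separate determinations.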

[14] = Toxicity in C57BL/6 mouse at 2 mg/kg, iv; type: organism-based; conditions: in vivo; procedure, shortened: as §3
[15] = system: Plasmodium falciparum; assay: Antimalarial activity against Plasmodium falciparum 3D7 infected in orally dosed NOD-SCID IL-2Ry deficient mouse assessed as reduction in parasitemia administered on day 3 to 6 and measured on day 7 by TER-119-PE and SYTO-19 dye based flow cytometry; type: functional; conditions: 3D7, po
Procedure, shortened: (§4)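 Humanized mouse infected with P. falciparum Pf3D7 0087/N9; oral dosing on Days 3–6 at 5 dose levels spanning 1–50 mg/kg. Parasitemia measured each treatment day and on Day 7. ED90 from non-linear fit of log Day-7 parasitemia against oral dose, relative to untreated controls.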

[16] = Stability in rat liver microsomes incubated for 45 mins in presence of NADPH by chromatographic analysis; type: ADME, Microsome; conditions: 0.75 h
[17] = Half life in C57BL/6 mouse at 2 mg/kg, iv measured upto 24 hrs by LCMS analysis; type: ADME, organism-based; conditions: in vivo
[18] = system: Plasmodium falciparum; assay: Antimalarial activity against asexual stage of Plasmodium falciparum K1 assessed as reduction in parasite growth incubated for 96 hrs by SYBR Green I dye-based fluorescence assay; type: functional, organism-based; conditions: K1, 96 h; procedure, shortened: as §2
[19] = Redox cycling activity of the compound […] measured after 45 mins by phenol red reagent based horseradish peroxidase coupled assay
Procedure, shortened: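 Redox cycling EC50 determined by the phenol red horseradish peroxidase assay.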

[20] = system: Plasmodium falciparum; assay: Antimalarial activity against asexual stage of Plasmodium falciparum W2 assessed as reduction in parasite growth incubated for 96 hrs by SYBR Green I dye-based fluorescence assay; type: functional, organism-based; conditions: W2, 96 h
[21] = system: Plasmodium falciparum; assay: Antimalarial activity against Plasmodium falciparum NF54 early gametocytes transfected with luciferase gene incubated for 48 hrs by luciferase reporter gene assay; type: functional, organism-based; conditions: NF54, 48 h
Procedure, shortened: (§5)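 Gametocytes of NF54-Pfs16-GFP-Luc, early (>95% stage II/III) or late (>90% stage IV/V); luciferase read-out. IC50 is the concentration giving 50% reduction of luminescence; mean ± SEM of n = 3 independent biological replicates.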

[22] = Half life in C57BL/6 mouse at 20 mg/kg, po measured upto 24 hrs by LCMS analysis; type: ADME, organism-based; conditions: in vivo
[23] = system: Plasmodium falciparum; assay: Antimalarial activity against Plasmodium falciparum K1 incubated for 48 hrs by [3H]-hypoxanthine incorporation assay; type: functional, organism-based
[24] = system: Plasmodium falciparum; assay: Antimalarial activity against Plasmodium falciparum NF54 late gametocytes transfected with luciferase gene incubated for 48 hrs by luciferase reporter gene assay; type: functional, organism-based; conditions: NF54, 48 h; procedure, shortened: as §5
[25] = system: Plasmodium falciparum; assay: Antimalarial activity against Plasmodium falciparum 3D7 infected in NOD-SCID IL-2Ry deficient mouse assessed as reduction in parasitemia at 50 mg/kg, po administered on day 3 to 6 and measured on day 7 by TER-119-PE and SYTO-19 dye based flow cytometry; type: functional, organism-based; procedure, shortened: as §4
[26] = AUC (0 to last) in C57BL/6 mouse at 20 mg/kg, po measured upto 24 hrs by LCMS analysis; type: ADME, organism-based; design: dose 20 mg/kg, time 0 - last, route oral; conditions: in vivo
[27] = Toxicity in C57BL/6 mouse at 20 mg/kg, po; type: organism-based; conditions: in vivo; procedure, shortened: as §3
[28] = Tmax in C57BL/6 mouse at 20 mg/kg, po measured upto 24 hrs by LCMS analysis; type: ADME, organism-based; conditions: in vivo
[29] = system: Plasmodium falciparum; assay: Antimalarial activity against Plasmodium falciparum TM90C2B incubated for 48 hrs by [3H]-hypoxanthine incorporation assay; type: functional, organism-based
[30] = Volume of distribution in C57BL/6 mouse at 2 mg/kg, iv measured upto 24 hrs by LCMS analysis; type: ADME, organism-based; conditions: in vivo
[31] = system: Plasmodium falciparum; assay: Antimalarial activity against asexual stage of Plasmodium falciparum 3D7 infected in O-positive erythrocytes assessed as reduction in parasite growth incubated for 72 hrs by SYBR Green I dye-based spectrophotometric analysis; type: functional, organism-based; conditions: 3D7, 72 h
[32] = system: Plasmodium falciparum; assay: Antimalarial activity against sexual stage of Plasmodium falciparum 3D7 gametocytes assessed as reduction in parasite growth incubated for 3 days by alamar blue staining based assay; type: functional, organism-based; conditions: 3D7, 72 h

Cc1n(C(C)C)c2c([n+]1C(C)C)C(=O)c1ccccc1C2=O.[Br-]
Cmax [1]: 337 nM
solubility at 24 h [2]: > 100 µM
pIC50 [3]: 9.00
pIC50 [4]: 8.19
pIC50 [5]: 8.84
pIC50 [6]: 8.33
Peff [7]: Impermeable
bioavailability [8]: 5%
Time [9]: 24 h
AUClast [10]: 130 µmol·min/L
Activity [11]: Non-Toxic
Activity [12]: Non-Toxic
pIC50 [13]: 4.25
Activity [14]: Non-Toxic
ED90 [15]: 34 mg/kg
Stability [16]: Stable
half-life [17]: 1.4 h
pIC50 [18]: 8.60
Activity [19]: Active
pIC50 [20]: 8.66
pIC50 [21]: 7.14
half-life [22]: 11.3 h
pIC50 [23]: 8.72
pIC50 [24]: 6.19
Activity [25]: inactive
AUClast [26]: 69 µmol·min/L
Activity [27]: Non-Toxic
Tmax [28]: 2 h
pIC50 [29]: 8.80
Vd [30]: 8.3 L/kg

CCOc1ccc(-[n+]2c3c(n(C)c2C)C(=O)c2ccccc2C3=O)cc1
pEC50 [31]: 9.00
pEC50 [32]: 7.03
